Holding throughout (format): functional
Experiment [1] deals with Mycobacterium tuberculosis. Description: Antibacterial activity against multi drug resistant Mycobacterium tuberculosis 134/02 isolate. Summed up:
(§1)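 MIC against clinical MTB isolates by the macrodilution broth method in Middlebrook broth enriched with 10% ADC. Values are in µg/mL.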

Experiment [2] has as its system Mycobacterium tuberculosis. As to the kind of experiment: Antibacterial activity against multi drug resistant Mycobacterium tuberculosis 482/98 isolate. Summed up:
as §1

Experiment [3] relates to Mycobacterium tuberculosis. As to the kind of experiment: Antibacterial activity against multi drug resistant Mycobacterium tuberculosis 275/05 isolate. Summed up: as §1
Experiment [4] relates to Mycobacterium tuberculosis. As to the kind of experiment: Antibacterial activity against multi drug resistant Mycobacterium tuberculosis 296/04 isolate. Summed up: as §1
The test system of experiment [5] is Mycobacterium tuberculosis. As to the kind of experiment: Antibacterial activity against multi drug resistant Mycobacterium tuberculosis 149/03 isolate. Summed up: as §1
Experiment [6] has as its system Mycobacterium tuberculosis. As to the kind of experiment: Antibacterial activity against multi drug resistant Mycobacterium tuberculosis 43/05 isolate. Summed up:
as §1

Experiment [7] concerns Mycobacterium tuberculosis. As to the kind of experiment: Antibacterial activity against multi drug resistant Mycobacterium tuberculosis 586/98 isolate. Summed up: as §1
In experiment [8] the test system is Mycobacterium tuberculosis. Description: Antibacterial activity against multi drug resistant Mycobacterium tuberculosis 326/04 isolate. Summed up: as §1
Experiment [9] deals with Mycobacterium tuberculosis. Description: Antibacterial activity against multi drug resistant Mycobacterium tuberculosis 520/98 isolate. Summed up: as §1
In experiment [10] the test system is Mycobacterium tuberculosis. As to the kind of experiment: Antibacterial activity against multi drug resistant Mycobacterium tuberculosis 421/96 isolate. The method, boiled down: as §1
In experiment [11] the test system is Mycobacterium tuberculosis. Description: Antibacterial activity against multi drug resistant Mycobacterium tuberculosis 158/97 isolate. The method, boiled down: as §1

The term MIC denotes the lowest concentration that inhibits growth of the organism. A higher MIC goes with weaker potency.

Converted amounts (≈) assume the structure as drawn.

With `Cc1ccc(-c2cc(CN3CCSCC3)c(C)n2-c2ccc(F)cc2)cc1`, the MIC in experiment [1], in experiment [2], in [3], in [4], in experiment [5] and in [6] was 0.5 µg/mL (≈ 1.31 µM) throughout. Also, the MIC in [7] was 0.5 µg/mL (≈ 1.31 µM); in experiment [8], 32 µg/mL (≈ 84.1 µM); in [9] it was 0.5 µg/mL (≈ 1.31 µM); in experiment [10] it was 0.5 µg/mL (≈ 1.31 µM); in [11], 0.5 µg/mL (≈ 1.31 µM).
As to `Cc1c(CN2CCSCC2)cc(-c2ccc(F)cc2)n1-c1ccccc1F`, the MIC turned out to be 2 µg/mL (≈ 5.2 µM) in [1]; 2 µg/mL (≈ 5.2 µM) in experiment [2]; 2 µg/mL (≈ 5.2 µM) in experiment [3]; 2 µg/mL (≈ 5.2 µM) in [4]; 2 µg/mL (≈ 5.2 µM) in [5]; 0.5 µg/mL (≈ 1.3 µM) in [6]. Further, the MIC is 2 µg/mL (≈ 5.2 µM) in experiment [7]; greater than 32 µg/mL in [8]; 2 µg/mL (≈ 5.2 µM) in experiment [9]; 2 µg/mL (≈ 5.2 µM) in experiment [10]; 0.5 µg/mL (≈ 1.3 µM) in experiment [11].

For the origin of these results see ChEMBL document CHEMBL1145326, “Antimycobacterial agents. Novel diarylpyrrole derivatives of BM212 endowed with high activity toward Mycobacterium tuberculosis and low cytotoxicity” (2006).
